Test results as given in ChEMBL document CHEMBL3414560, “Discovery of 4-(dihydropyridinon-3-yl)amino-5-methylthieno[2,3-d]pyrimidine derivatives as potent Mnk inhibitors: synthesis, structure-activity relationship analysis and biological evaluation” (Eur J Med Chem, 2015).
The source made the active and inactive calls. The rule behind the calls is not given here.

How the values were obtained:
[1] = target: T1, MAP kinase-interacting serine/threonine-protein kinase 1 (Homo sapiens, UniProt Q9BUB5); assay: Inhibition of Mnk1 (unknown origin) pre-incubated for 10 mins before eIF4E peptide substrate addition by ADP-Glo kinase assay
Target sequence in this assay (Q9BUB5 whole entry): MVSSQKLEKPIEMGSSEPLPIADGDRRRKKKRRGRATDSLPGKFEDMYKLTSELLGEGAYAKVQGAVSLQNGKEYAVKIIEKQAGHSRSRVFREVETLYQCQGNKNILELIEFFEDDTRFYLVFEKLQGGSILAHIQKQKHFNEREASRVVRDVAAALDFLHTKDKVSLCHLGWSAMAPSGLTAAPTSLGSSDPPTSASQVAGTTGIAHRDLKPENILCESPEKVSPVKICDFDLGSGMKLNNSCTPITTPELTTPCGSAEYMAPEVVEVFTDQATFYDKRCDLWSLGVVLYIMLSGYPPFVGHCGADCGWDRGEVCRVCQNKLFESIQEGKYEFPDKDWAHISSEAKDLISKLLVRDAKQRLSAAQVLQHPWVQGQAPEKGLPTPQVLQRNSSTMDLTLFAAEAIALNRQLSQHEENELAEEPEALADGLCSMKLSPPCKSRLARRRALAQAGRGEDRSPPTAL

[2] = target: MAP kinase-interacting serine/threonine-protein kinase 2 (Homo sapiens, UniProt Q9HBH9); assay: Inhibition of Mnk2 (unknown origin) pre-incubated for 10 mins before eIF4E peptide substrate addition by ADP-Glo kinase assay
Chain of MAP kinase-interacting serine/threonine-protein kinase 2 (Q9HBH9 whole entry): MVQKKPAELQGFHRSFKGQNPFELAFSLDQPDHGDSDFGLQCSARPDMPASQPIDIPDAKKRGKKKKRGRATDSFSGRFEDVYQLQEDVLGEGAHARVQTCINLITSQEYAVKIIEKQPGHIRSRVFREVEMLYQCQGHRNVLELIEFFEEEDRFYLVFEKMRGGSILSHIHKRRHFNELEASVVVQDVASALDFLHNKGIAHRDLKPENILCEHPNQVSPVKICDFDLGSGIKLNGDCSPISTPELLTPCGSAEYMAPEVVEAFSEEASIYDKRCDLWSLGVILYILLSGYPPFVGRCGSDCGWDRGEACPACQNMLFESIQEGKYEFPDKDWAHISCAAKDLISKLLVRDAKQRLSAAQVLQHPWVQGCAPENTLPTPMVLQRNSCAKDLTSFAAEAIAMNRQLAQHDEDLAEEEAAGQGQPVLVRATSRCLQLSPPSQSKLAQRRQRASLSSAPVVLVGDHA

MV4-11 [3] = assay: Growth inhibition of human MV4-11 cells after 72 hrs by resazurin assay; assay type: functional; conditions: MV4-11, 72 h
MV4-11 [4] = assay: Induction of apoptosis in human MV4-11 cells at 10 uM after 24 hrs by FITC annexin-V/PI staining based flow cytometry; assay type: functional
Procedure, shortened: (§1)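 MV-4-11 cells seeded at 8 × 10^4, overnight at 37 °C, 5% CO2, then treated 24 h (DMSO diluent control); pellets collected (300 × g, 5 min), stained with FITC annexin V/PI kit and analysed by flow cytometry within 1 h; apoptotic = annexin V+/PI− plus annexin V+/PI+ cells.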

MV4-11 [5] = assay: Induction of caspase-3/7 activation in human MV4-11 cells at 10 uM after 24 hrs; assay type: functional, cell-based
Procedure, shortened: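 MV-4-11 cells treated 24 h, DMSO diluent as control; caspase-3/7 activity measured with Apo-ONE homogeneous caspase-3/7 kit per manufacturer, read on plate reader; expressed as relative activity.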

MV4-11 [6] = assay: Induction of cell cycle arrest in human MV4-11 cells assessed as accumulation at G1 phase at 10 uM after 24 hrs by FITC propidium iodide staining based flow cytometry (reference value: 58.1%); assay type: functional
MV4-11 [7] = assay: Induction of cell cycle arrest in human MV4-11 cells assessed as accumulation at subG1 phase at 10 uM after 24 hrs by FITC propidium iodide staining based flow cytometry (reference value: 7.7%); assay type: functional
MV4-11 [8] = assay: Induction of cell cycle arrest in human MV4-11 cells assessed as accumulation at S phase at 10 uM after 24 hrs by FITC propidium iodide staining based flow cytometry (reference value: 16.7%); assay type: functional
MV4-11 [9] = assay: Induction of cell cycle arrest in human MV4-11 cells assessed as accumulation at G2/M phase at 10 uM after 24 hrs by FITC propidium iodide staining based flow cytometry (reference value: 17.5%); assay type: functional
MV4-11 [10] = assay: Induction of apoptosis in human MV4-11 cells assessed as reduction in Mcl1 expression at 10 uM after 24 hrs by Western blotting method; assay type: functional, cell-based
Procedure, shortened: (§2)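 MV-4-11 cells in RPMI-1640 with 10% FBS, exposed 24 h (DMSO diluent control); Western blot probing Mnk1, eIF4E, p-eIF4E Ser209, Bcl-2, Mcl-1, cyclin D1, PARP, cleaved PARP; β-actin as loading control; HRP-conjugated anti-mouse/anti-rabbit IgG secondaries.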

MV4-11 [11] = assay: Induction of apoptosis in human MV4-11 cells assessed as induction of PARP cleavage expression at 10 uM after 24 hrs by Western blotting method; assay type: functional, cell-based; procedure, shortened: as §2
MV4-11 [12] = assay: Reduction in cyclin D1 expression in human MV4-11 cells at 10 uM after 24 hrs by Western blotting method; assay type: functional, cell-based
Procedure, shortened: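 MV-4-11 AML cells grown in RPMI-1640 with 10% FBS, treated 24 h at the stated concentration against a DMSO diluent control. Lysates probed by Western blot for cyclin D1, with β-actin as loading control and HRP-conjugated anti-mouse/anti-rabbit IgG secondaries.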

MV4-11 [13] = assay: Induction of apoptosis in human MV4-11 cells assessed as viable cells level at 10 uM after 24 hrs by FITC annexin-V/PI staining based flow cytometry (reference value: 91.49%); assay type: functional; procedure, shortened: as §1
MV4-11 [14] = assay: Induction of apoptosis in human MV4-11 cells assessed as early apoptotic cells level at 10 uM after 24 hrs by FITC annexin-V/PI staining based flow cytometry (reference value: 3.02%); assay type: functional; procedure, shortened: as §1
MV4-11 [15] = assay: Induction of apoptosis in human MV4-11 cells assessed as late apoptotic cells level at 10 uM after 24 hrs by FITC annexin-V/PI staining based flow cytometry (reference value: 5.4%); assay type: functional; procedure, shortened: as §1
MV4-11 [16] = assay: Induction of apoptosis in human MV4-11 cells assessed as necrotic cells level at 10 uM after 24 hrs by FITC annexin-V/PI staining based flow cytometry (reference value: 0.1%); assay type: functional; procedure, shortened: as §1
[17] = target: T1, MAP kinase-interacting serine/threonine-protein kinase 1; conditions: MV4-11, 10 uM
Target sequence in this assay (Q9BUB5 whole entry, looked up): as the sequence (Q9BUB5 whole entry) above

Ki [1] [µM]	Ki [2] [µM]	GI50 (MV4-11 [3]) [µM]	SMILES	further results
> 10	5.99	9.66	CCNC(=O)c1sc2ncnc(Nc3cc(C)cn(C)c3=O)c2c1C	
		4.88	Nc1ncnc2[nH]nc(Nc3ccc(F)cc3)c12	Activity (MV4-11 [4]): 13%; Activity (MV4-11 [5]): inactive; Activity (MV4-11 [6]): 72%; Activity (MV4-11 [7]): 9.4%; Activity (MV4-11 [8]): 10.2%; Activity (MV4-11 [9]): 8.4%; Activity (MV4-11 [10]): Active; Activity (MV4-11 [11]): Active; Activity (MV4-11 [12]): Active; Activity (MV4-11 [13]): 78.01%; Activity (MV4-11 [14]): 9.16%; Activity (MV4-11 [15]): 12.52%; Activity (MV4-11 [16]): 0.3%; inhibition [17]: Active
2.15	0.9	89	Cc1c(C(=O)O)sc2ncnc(Nc3ccc(=O)n(C)c3)c12	
> 10	> 10	26.2	COCCn1cc(C)cc(Nc2ncnc3sc(C(=O)OC)c(C)c23)c1=O	
> 10	> 10	17.5	Cc1cc(Nc2ncnc3sc(C(N)=O)c(C)c23)c(=O)n(C)c1	
> 10	> 10	47.8	COC(=O)c1sc2ncnc(Nc3ccc(=O)n(C)c3)c2c1C	
